Measured values: ChEMBL document CHEMBL4177760, “Ligand-Phospholipid Conjugation: A Versatile Strategy for Developing Long-Acting Ligands That Bind to Membrane Proteins by Restricting the Subcellular Localization of the Ligand” (J Med Chem, 2018)
Active and inactive are the calls of the source. No cut-off for these calls is given here.

How the values were obtained:
[1] = molecular target: Muscarinic acetylcholine receptor; experiment: Displacement of [3H]NMS from muscarinic receptor in Sprague-Dawley rat brain homogenates after 60 mins by liquid scintillation counting method
How it was run: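 Competition binding against [3H]N-methyl scopolamine in rat brain homogenates carrying muscarinic receptors; read-out as log IC50; data from at least four experiments.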

[2] = molecular target: T1, Muscarinic acetylcholine receptor (Rattus norvegicus) (UniProt P08482+P08483+P08485+P08911+P10980); experiment: Displacement of [3H]NMS from muscarinic receptor in Sprague-Dawley rat brain homogenates assessed as remaining protein bound radioligand levels at 300 pM to 1 uM after 60 mins by liquid scintillation counting method relative to control
How it was run: (§1)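 Rat brain homogenates incubated with test ligand at 25 °C. [3H]N-methyl scopolamine binding to muscarinic receptors measured before and after wash-out with ice-cold buffer and expressed as binding remaining. Based on at least four experiments.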

[3] = molecular target: T1, Muscarinic acetylcholine receptor (Rattus norvegicus); experiment: Displacement of [3H]NMS from muscarinic receptor in Sprague-Dawley rat brain homogenates assessed as remaining protein bound radioligand levels at 300 pM to 1 uM preincubated for 60 mins followed by single washout treatment by liquid scintillation counting method relative to control; how it was run: as §1
[4] = molecular target: T1, Muscarinic acetylcholine receptor (Rattus norvegicus); experiment: Displacement of [3H]NMS from muscarinic receptor in Sprague-Dawley rat brain homogenates assessed as remaining protein bound radioligand levels at 300 pM to 1 uM preincubated for 60 mins followed by double washout treatment by liquid scintillation counting method relative to control; how it was run: as §1
[5] = system: Rattus norvegicus; experiment: In vivo displacement of [3H]NMS from muscarinic receptor in rat bladder assessed as increase in [3H]NMS Kdapp at 10 uM administered via intravesical instillation measured after 30 mins; assay type: functional, organism-based
How it was run: (§2)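 Rats received the compound by intravesical instillation. Bladders were dissected 30 min or 24 h afterwards and [3H]N-methyl scopolamine binding to bladder muscarinic receptors was measured directly. The apparent Kd (Kdapp) of the radioligand was calculated and compared against control animals.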

[6] = system: Rattus norvegicus; experiment: In vivo displacement of [3H]NMS from muscarinic receptor in rat bladder assessed as increase in [3H]NMS Kdapp at 10 uM administered via intravesical instillation measured after 24 hrs; assay type: functional, organism-based; how it was run: as §2
[7] = molecular target: T2, Muscarinic acetylcholine receptor M4 (Rattus norvegicus, UniProt P08485); experiment: Displacement of [3H]NMS from muscarinic receptor M4 in Sprague-Dawley rat brain homogenates after 60 mins by liquid scintillation counting method
T2 sequence (P08485 whole entry): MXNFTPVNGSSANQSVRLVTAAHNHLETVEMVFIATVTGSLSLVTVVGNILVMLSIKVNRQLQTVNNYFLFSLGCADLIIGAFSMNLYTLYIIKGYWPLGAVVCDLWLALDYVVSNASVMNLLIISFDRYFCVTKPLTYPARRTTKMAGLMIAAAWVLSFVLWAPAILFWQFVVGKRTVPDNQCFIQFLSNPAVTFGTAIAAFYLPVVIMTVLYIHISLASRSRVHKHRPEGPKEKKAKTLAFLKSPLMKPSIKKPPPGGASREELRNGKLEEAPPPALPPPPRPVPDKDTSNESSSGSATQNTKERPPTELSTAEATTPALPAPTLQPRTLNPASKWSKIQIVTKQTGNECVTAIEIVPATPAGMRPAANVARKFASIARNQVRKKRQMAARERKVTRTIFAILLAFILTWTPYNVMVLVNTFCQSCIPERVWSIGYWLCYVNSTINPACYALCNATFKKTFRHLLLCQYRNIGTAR

[8] = molecular target: T3, Muscarinic acetylcholine receptor M1 (Rattus norvegicus, UniProt P08482); experiment: Displacement of [3H]NMS from muscarinic receptor M1 in Sprague-Dawley rat brain homogenates after 60 mins by liquid scintillation counting method
T3 sequence (P08482 whole entry): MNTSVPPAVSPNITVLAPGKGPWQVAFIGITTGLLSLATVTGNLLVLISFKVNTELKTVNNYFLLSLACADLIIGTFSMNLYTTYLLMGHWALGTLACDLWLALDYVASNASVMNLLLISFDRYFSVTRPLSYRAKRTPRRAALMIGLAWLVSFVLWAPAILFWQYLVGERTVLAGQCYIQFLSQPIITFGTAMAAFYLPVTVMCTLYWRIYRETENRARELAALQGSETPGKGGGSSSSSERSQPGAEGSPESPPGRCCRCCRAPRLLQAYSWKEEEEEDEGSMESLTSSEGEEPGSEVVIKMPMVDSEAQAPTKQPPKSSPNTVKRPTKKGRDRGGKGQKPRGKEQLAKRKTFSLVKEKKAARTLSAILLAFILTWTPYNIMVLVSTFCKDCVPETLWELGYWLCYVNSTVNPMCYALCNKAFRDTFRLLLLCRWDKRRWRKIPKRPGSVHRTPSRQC

[9] = molecular target: T4, Muscarinic acetylcholine receptor M5 (Rattus norvegicus, UniProt P08911); experiment: Displacement of [3H]NMS from muscarinic receptor M5 in Sprague-Dawley rat brain homogenates after 60 mins by liquid scintillation counting method
T4 sequence (P08911 whole entry): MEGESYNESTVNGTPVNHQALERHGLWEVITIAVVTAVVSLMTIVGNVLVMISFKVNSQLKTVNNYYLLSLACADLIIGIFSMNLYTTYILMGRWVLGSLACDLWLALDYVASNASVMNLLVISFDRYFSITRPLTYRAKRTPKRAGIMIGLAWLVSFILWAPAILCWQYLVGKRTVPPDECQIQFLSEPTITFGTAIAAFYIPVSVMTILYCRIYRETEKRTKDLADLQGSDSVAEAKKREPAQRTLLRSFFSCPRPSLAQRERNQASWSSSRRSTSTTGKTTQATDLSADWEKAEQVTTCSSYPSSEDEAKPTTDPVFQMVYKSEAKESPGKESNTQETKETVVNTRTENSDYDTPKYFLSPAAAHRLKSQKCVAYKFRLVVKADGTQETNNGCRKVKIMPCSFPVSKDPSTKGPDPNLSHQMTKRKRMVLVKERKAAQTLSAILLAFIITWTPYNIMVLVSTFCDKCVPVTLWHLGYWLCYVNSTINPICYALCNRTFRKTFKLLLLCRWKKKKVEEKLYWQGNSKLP

[10] = molecular target: Muscarinic acetylcholine receptor M3 (Rattus norvegicus, UniProt P08483); experiment: Displacement of [3H]NMS from muscarinic receptor M3 in Sprague-Dawley rat brain homogenates after 60 mins by liquid scintillation counting method
[11] = molecular target: T5, Muscarinic acetylcholine receptor M2 (Rattus norvegicus, UniProt P10980); experiment: Displacement of [3H]NMS from muscarinic receptor M2 in Sprague-Dawley rat brain homogenates after 60 mins by liquid scintillation counting method
T5 sequence (P10980 whole entry): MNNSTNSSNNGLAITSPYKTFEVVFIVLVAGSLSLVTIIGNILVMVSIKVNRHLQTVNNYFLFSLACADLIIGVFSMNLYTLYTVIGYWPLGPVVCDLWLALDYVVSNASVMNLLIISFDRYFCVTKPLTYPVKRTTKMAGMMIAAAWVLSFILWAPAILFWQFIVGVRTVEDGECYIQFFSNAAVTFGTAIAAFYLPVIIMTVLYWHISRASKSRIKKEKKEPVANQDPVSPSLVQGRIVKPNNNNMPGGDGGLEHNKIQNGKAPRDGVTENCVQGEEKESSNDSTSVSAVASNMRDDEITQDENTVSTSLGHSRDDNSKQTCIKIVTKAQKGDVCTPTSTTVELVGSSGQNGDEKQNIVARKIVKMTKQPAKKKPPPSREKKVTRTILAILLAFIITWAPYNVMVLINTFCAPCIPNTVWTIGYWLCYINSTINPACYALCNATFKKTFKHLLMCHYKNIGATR

Chain of Muscarinic acetylcholine receptor M3 (P08483 whole entry): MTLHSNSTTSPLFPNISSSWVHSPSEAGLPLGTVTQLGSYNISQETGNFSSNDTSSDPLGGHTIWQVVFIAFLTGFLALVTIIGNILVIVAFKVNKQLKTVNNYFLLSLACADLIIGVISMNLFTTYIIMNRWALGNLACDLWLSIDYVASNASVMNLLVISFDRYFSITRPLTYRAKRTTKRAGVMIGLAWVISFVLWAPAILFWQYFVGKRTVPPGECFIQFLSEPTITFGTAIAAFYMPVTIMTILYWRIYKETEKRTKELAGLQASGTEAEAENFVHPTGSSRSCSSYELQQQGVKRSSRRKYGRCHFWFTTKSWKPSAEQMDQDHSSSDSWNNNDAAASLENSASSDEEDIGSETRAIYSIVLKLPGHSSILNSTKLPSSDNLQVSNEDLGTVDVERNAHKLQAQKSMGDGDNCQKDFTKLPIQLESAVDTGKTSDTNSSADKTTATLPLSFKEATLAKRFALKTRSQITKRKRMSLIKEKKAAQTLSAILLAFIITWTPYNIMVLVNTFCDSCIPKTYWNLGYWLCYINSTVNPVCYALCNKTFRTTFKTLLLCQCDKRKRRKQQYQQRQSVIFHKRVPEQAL

| Compound | pIC50 [1] | Activity [2] [%] | Activity [3] [%] | Activity [4] [%] | Ki [10] [nM] | Ki [11] [nM] | inhibition [5] | inhibition [6] | Ki [7] [nM] | Ki [8] [nM] | Ki [9] [nM] |
| --- | --- | --- | --- | --- | --- | --- | --- | --- | --- | --- | --- |
| CCCCCCCCCCCCCCCCCC(=O)OC[C@H](COP(=O)(O)OCCOCCOCCOCCOCCOCCNC(=O)CCCCCC(=O)NCCc1ccc(O)c([C@H](CCN(C(C)C)C(C)C)c2ccccc2)c1)OC(=O)CCCCCCCCCCCCCCCCC | 7.86 | 14.5 | 5.1 |  |  |  |  |  |  |  |  |
| CCCCCCCCCCCCCCCCCC(=O)OC[C@H](COP(=O)(O)OCCOCCOCCOCCOCCOCCOCCOCCOCCOCCNC(=O)CCCCCC(=O)NCCc1ccc(O)c([C@H](CCN(C(C)C)C(C)C)c2ccccc2)c1)OC(=O)CCCCCCCCCCCCCCCCC | 8.53 | 6 | 1.7 | 2.1 |  |  | Active | Active |  |  |  |
| CCCCCCCCCCCCCCCCCC(=O)OC[C@H](COP(=O)(O)OCCOCCOCCOCCOCCOCCOCCOCCOCCOCCOCCOCCNC(=O)CCCCCC(=O)NCCc1ccc(O)c([C@H](CCN(C(C)C)C(C)C)c2ccccc2)c1)OC(=O)CCCCCCCCCCCCCCCCC | 8.49 | 11.2 | 1.9 |  |  |  |  |  |  |  |  |
| Cc1ccc(O)c([C@H](CCN(C(C)C)C(C)C)c2ccccc2)c1 [TOLTERODINE] |  | 9 | 36.2 | 93.2 |  |  | Active | inactive | 3.1 | 1.4 | 2.2 |
| CCCCCCCCCCCCCCCCCC(=O)OC[C@H](COP(=O)(O)OCCOCCOCCOCCOCCOCCOCCOCCNC(=O)CCCCCC(=O)NCCc1ccc(O)c([C@H](CCN(C(C)C)C(C)C)c2ccccc2)c1)OC(=O)CCCCCCCCCCCCCCCCC | 8.15 | 4.7 | 2.1 |  |  |  |  |  |  |  |  |

The next lines start with results.

| pIC50 [1] | Activity [2] [%] | Activity [3] [%] | Activity [4] [%] | Ki [10] [nM] | Ki [11] [nM] | Compound | inhibition [5] | inhibition [6] | Ki [7] [nM] | Ki [8] [nM] | Ki [9] [nM] |
| --- | --- | --- | --- | --- | --- | --- | --- | --- | --- | --- | --- |
| 7.88 | 7.1 | 34.9 | 63.5 |  |  | CC(C)N(CC[C@H](c1ccccc1)c1cc(CCNC(=O)CCCCCC(=O)NCCOCCOCCOCCOCCOCCOCCOCCOCCOCCO)ccc1O)C(C)C.Cl |  |  |  |  |  |
| 7.74 | 32.3 | 15.5 |  |  |  | CCCCCCCCCCCCCCCCCC(=O)OC[C@H](COP(=O)(O)OCCOCCOCCOCCNC(=O)CCCCCC(=O)NCCc1ccc(O)c([C@H](CCN(C(C)C)C(C)C)c2ccccc2)c1)OC(=O)CCCCCCCCCCCCCCCCC |  |  |  |  |  |
| 6.91 | 66.4 | 59.2 |  |  |  | CCCCCCCCCCCCCCCCCC(=O)OC[C@H](COP(=O)(O)OCCOCCNC(=O)CCCCCC(=O)NCCc1ccc(O)c([C@H](CCN(C(C)C)C(C)C)c2ccccc2)c1)OC(=O)CCCCCCCCCCCCCCCCC |  |  |  |  |  |
|  |  |  |  | 10.3 | 9 | CC(C)N(CC[C@H](c1ccccc1)c1cc(CCNC(=O)CCCCCNC(=O)COc2ccc(/C=C/C3=[N+]4C(=Cc5ccc(-c6cccs6)n5[B-]4(F)F)C=C3)cc2)ccc1O)C(C)C |  |  | 6.3 | 4.6 | 17.5 |
